Laboratory results taken from ChEMBL document CHEMBL3286128 (J Med Chem, 2014).
Active and inactive are the calls of the source. The rule behind the calls is not given here.

What was measured:
[1] = system: Human immunodeficiency virus 1; experiment: Antiviral activity against HIV-1 harboring wild type integrase infected in human HOS cells pretreated with compound for 3 hrs by single-round HIV-1 infectivity assay; type: functional, organism-based; conditions: Human immunodeficiency virus 1, HOS
[2] = system: Human immunodeficiency virus 1; experiment: Ratio of EC50 for raltegravir-resistant HIV-1 harboring integrase N155H mutant infected in human HOS cells to EC50 for HIV-1 harboring integrase wild type integrase infected in human HOS cells; type: functional
[3] = system: Human immunodeficiency virus 1; experiment: Antiviral activity against HIV-1 harboring wild type integrase infected in human HOS cells pretreated with compound for 3 hrs by single-round HIV-1 infectivity assay in presence of 5% fetal bovine serum; type: functional, organism-based; conditions: Human immunodeficiency virus 1, HOS
In short: (§1)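 VSV-g-pseudotyped single-round HIV-1 luciferase vector (WT or mutant IN) made in 293T cells by calcium phosphate transfection, supernatant harvested at 48 h. HOS cells were seeded the day before, then pretreated with compound, 11 serial dilutions from 10 μM to 0.0005 μM, at 37 °C for 3 h. Virus was added and cells kept 48 h at 37 °C. Luciferase was read and normalised to infectivity without compound.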

[4] = system: Human immunodeficiency virus 1; experiment: Ratio of EC50 for INSTI-resistant HIV-1 harboring integrase R263K mutant infected in human HOS cells to EC50 for HIV-1 harboring integrase wild type integrase infected in human HOS cells; type: functional
[5] = system: Human immunodeficiency virus 1; experiment: Antiviral activity against INSTI-resistant HIV-1 harboring integrase G118R mutant infected in human HOS cells pretreated with compound for 3 hrs by single-round HIV-1 infectivity assay; type: functional, organism-based; conditions: Human immunodeficiency virus 1, HOS; in short: as §1
[6] = target: T1, Human immunodeficiency virus type 1 integrase (Human immunodeficiency virus 1, UniProt Q7ZJM1)
[7] = system: Human immunodeficiency virus 1; experiment: Ratio of EC50 for INSTI-resistant HIV-1 harboring integrase G118R mutant infected in human HOS cells to EC50 for HIV-1 harboring integrase wild type integrase infected in human HOS cells; type: functional
[8] = system: Human immunodeficiency virus 1; experiment: Antiviral activity against raltegravir-resistant HIV-1 harboring integrase N155H mutant infected in human HOS cells pretreated with compound for 3 hrs by single-round HIV-1 infectivity assay; type: functional, organism-based; conditions: Human immunodeficiency virus 1, HOS
[9] = Selectivity index, ratio of CC50 for human HOS cells to EC50 for HIV-1 harboring wild type integrase infected in human HOS cells; type: toxicity, cell-based; conditions: read-out: Ratio CC50/EC50
In short: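 HOS cells were exposed to compound and viability was read as ATP level by luciferase reporter. SI is CC50 divided by WT-vector EC50.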

[10] = system: Human immunodeficiency virus 1; experiment: Ratio of EC50 for raltegravir-resistant HIV-1 harboring integrase Y143R mutant infected in human HOS cells to EC50 for HIV-1 harboring integrase wild type integrase infected in human HOS cells; type: functional
HOS = experiment: Cytotoxicity against human HOS cells assessed as ATP level by luciferase reporter assay; type: cell-based
In short: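 HOS cells were exposed to compound and viability was read as ATP level by luciferase reporter. […] SI is CC50 divided by WT-vector EC50.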

[11] = system: Human immunodeficiency virus 1; experiment: Antiviral activity against raltegravir-resistant HIV-1 harboring integrase Y143R mutant infected in human HOS cells pretreated with compound for 3 hrs by single-round HIV-1 infectivity assay; type: functional, organism-based; conditions: Human immunodeficiency virus 1, HOS
[12] = target: T1, Human immunodeficiency virus type 1 integrase; experiment: Inhibition of strand transfer activity of HIV-1 integrase using [gamma-32P]-labeled DNA as substrate
In short: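 Gel-based assay with radiolabelled oligonucleotide substrate and Mg2+ cofactor, measuring strand transfer by recombinant HIV-1 integrase. IC50 determined.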

[13] = system: Human immunodeficiency virus 1; experiment: Antiviral activity against raltegravir-resistant HIV-1 harboring integrase G140S/Q148H double mutant infected in human HOS cells pretreated with compound for 3 hrs by single-round HIV-1 infectivity assay; type: functional, organism-based; conditions: Human immunodeficiency virus 1, HOS
[14] = target: Human immunodeficiency virus type 1 reverse transcriptase (Human immunodeficiency virus 1) (UniProt Q72547); experiment: Inhibition of HIV-1 RNase H activity of reverse transcriptase assessed as full length RNA level at 10 uM by agarose gel electrophoresis
[15] = target: Human immunodeficiency virus type 1 reverse transcriptase (Human immunodeficiency virus 1) (UniProt Q72547); experiment: Inhibition of HIV-1 reverse transcriptase RNase H activity-mediated -8 cleavage assessed as retention of -17 cleavage after 10 to 15 mins by agarose gel electrophoresis
[16] = system: Human immunodeficiency virus 1; experiment: Ratio of EC50 for raltegravir-resistant HIV-1 harboring integrase G140S/Q148H double mutant infected in human HOS cells to EC50 for HIV-1 harboring integrase wild type integrase infected in human HOS cells; type: functional
[17] = Retention time of the compound by HPLC analysis; type: physicochemical
In short: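 Preparative HPLC run as a linear gradient of solvent B over 30 min, starting at 30% B and ending at 70% or 80% B depending on the compound. Retention time was taken at elution.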

[18] = system: Human immunodeficiency virus 1; experiment: Antiviral activity against HIV-1 harboring wild type integrase infected in human HOS cells pretreated with compound for 3 hrs by single-round HIV-1 infectivity assay in presence of 10% fetal bovine serum; type: functional, organism-based; conditions: Human immunodeficiency virus 1, HOS; in short: as §1
[19] = target: Human immunodeficiency virus type 1 reverse transcriptase (Human immunodeficiency virus 1) (UniProt Q72547); experiment: Inhibition of HIV-1 DNA-dependent DNA polymerase activity of reverse transcriptase after 60 mins by agarose gel electrophoresis
[20] = system: Human immunodeficiency virus 1; experiment: Antiviral activity against INSTI-resistant HIV-1 harboring integrase R263K mutant infected in human HOS cells pretreated with compound for 3 hrs by single-round HIV-1 infectivity assay; type: functional, organism-based; conditions: Human immunodeficiency virus 1, HOS; in short: as §1
[21] = system: Human immunodeficiency virus 1; experiment: Antiviral activity against HIV-1 harboring wild type integrase infected in human HOS cells pretreated with compound for 3 hrs by single-round HIV-1 infectivity assay in presence of 15% fetal bovine serum; type: functional, organism-based; conditions: Human immunodeficiency virus 1, HOS; in short: as §1

T1 sequence (Q7ZJM1 whole entry): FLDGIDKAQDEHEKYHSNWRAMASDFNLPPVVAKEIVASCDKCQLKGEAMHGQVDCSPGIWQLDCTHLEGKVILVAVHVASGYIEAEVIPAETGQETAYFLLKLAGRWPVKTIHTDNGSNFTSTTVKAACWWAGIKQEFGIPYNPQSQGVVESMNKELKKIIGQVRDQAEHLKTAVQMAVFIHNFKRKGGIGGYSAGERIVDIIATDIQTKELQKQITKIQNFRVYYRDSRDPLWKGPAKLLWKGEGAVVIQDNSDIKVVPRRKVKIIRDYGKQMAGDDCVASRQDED

SMILES: COC(=O)CNc1c(C(=O)NCc2ccc(F)cc2F)c(=O)n(O)c2ncccc12
- EC50 [1]: 3.8 nM
- Ratio EC50 [2]: 5
- EC50 [3]: 3.8 nM
- Ratio EC50 [4]: 7
- EC50 [5]: 41 nM
- IC50 [6]: 710 nM
- Ratio EC50 [7]: 11
- EC50 [8]: 19 nM
- selectivity ratio [9]: > 65800
- Ratio EC50 [10]: 1
- CC50 (HOS): > 250000 nM
- EC50 [11]: 4.6 nM
- IC50 [12]: 21 nM
- EC50 [13]: 36 nM
- inhibition [14]: inactive
- inhibition [15]: Active
- Ratio EC50 [16]: 9
- Retention_time [17]: 28.4 min
- EC50 [18]: 3 nM
- inhibition [19]: Active
- EC50 [20]: 26 nM
- EC50 [21]: 3 nM
